Test results as given in ChEMBL document CHEMBL2407017, “Pyrazolo[3,4-d]pyrimidine Prodrugs: Strategic Optimization of the Aqueous Solubility of Dual Src/Abl Inhibitors” (ACS Med Chem Lett, 2013).
≈ marks a conversion by molar mass, not a printed value. Calls of active or inactive are those of the source. The calls are words filed in the database; no cut-off is given here.

Assays:
[1] = target: Proto-oncogene tyrosine-protein kinase Src (Mus musculus) (UniProt P05480); assay: Inhibition of c-SRC phosphorylation at Y416 in mouse 32D cells expressing BCR/ABL fusion protein p210 at 1 uM by Western blotting analysis; assay type: cell-based
Procedure, shortened: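 32D cells treated with 1 μM compound. Phosphorylated (active) c-Src and c-Abl detected by Western blot with β-actin as loading control. Dasatinib used as reference dual inhibitor.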

cells [2] = details: Mus musculus, 32D, 48 h
[3] = Metabolic stability in human liver microsomes assessed as compound remaining at 50 uM after 60 mins by UV/LC/MS analysis; assay type: ADME, Microsome; details: read-out: Stability
Procedure, shortened: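 Human pooled liver microsomes, incubated at 37 °C for 1 h to simulate phase I metabolism. Parent drug and metabolites are then quantified by LC–MS. Stability is given as the percentage of unmodified drug remaining.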

[4] = Apparent permeability of the compound after 5 hrs by PAMPA; assay type: ADME; details: for Papp at 5 h: PAMPA
[5] = Apparent permeability of the compound assessed as membrane retention after 5 hrs by PAMPA; assay type: ADME
Procedure, shortened: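 PAMPA passive permeability measured as Papp (10⁻⁶ cm s⁻¹). Membrane retention is the percentage of compound that fails to reach the acceptor compartment. Mean of at least two experiments.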

[6] = Thermodynamic solubility of the compound in water at 1 mg after 24 hrs by UV/LC-MS analysis; assay type: physicochemical; details: read-out: Therm_solubility
Procedure, shortened: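 Aqueous solubility: compound concentration measured by UV/LC−MS after filtration through a 0.45 μm nylon filter. Mean of at least two experiments.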

cells [7] = details: Mus musculus, 32D, 48 h; remark: listed apart in the source
[8] = Half life in phosphate buffer at 500 uM at pH 7.4 by HPLC analysis; assay type: physicochemical
Procedure, shortened: (§1)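 Compounds dissolved at 500 μM in methanol, water, or PBS (12.5 μM, pH 7.4). Mean of at least two experiments.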

[9] = Half life in human plasma at 1 mM by HPLC analysis; assay type: ADME, cell-free
Procedure, shortened: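 Incubated at 37 °C in pooled human plasma. Loss of substrate and formation of parent drug followed by HPLC. Mean of at least two experiments.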

[10] = Half life in methanol at 500 uM by HPLC analysis; assay type: physicochemical; procedure, shortened: as §1
[11] = target: Tyrosine-protein kinase ABL1 (Homo sapiens) (UniProt P00519); assay: Inhibition of recombinant wild type c-ABL (unknown origin) at 100 uM after 5 mins by scintillation counting analysis in presence of [gamma32P]ATP
[12] = Half life in water at 500 uM by HPLC analysis; assay type: physicochemical; procedure, shortened: as §1
[13] = target: Proto-oncogene tyrosine-protein kinase Src (Homo sapiens) (UniProt P12931); assay: Inhibition of recombinant c-SRC (unknown origin) at 100 uM after 5 mins by scintillation counting analysis in presence of [gamma32P]ATP
Sequence of Proto-oncogene tyrosine-protein kinase Src (Homo sapiens) (P12931 2-536 limits assumed): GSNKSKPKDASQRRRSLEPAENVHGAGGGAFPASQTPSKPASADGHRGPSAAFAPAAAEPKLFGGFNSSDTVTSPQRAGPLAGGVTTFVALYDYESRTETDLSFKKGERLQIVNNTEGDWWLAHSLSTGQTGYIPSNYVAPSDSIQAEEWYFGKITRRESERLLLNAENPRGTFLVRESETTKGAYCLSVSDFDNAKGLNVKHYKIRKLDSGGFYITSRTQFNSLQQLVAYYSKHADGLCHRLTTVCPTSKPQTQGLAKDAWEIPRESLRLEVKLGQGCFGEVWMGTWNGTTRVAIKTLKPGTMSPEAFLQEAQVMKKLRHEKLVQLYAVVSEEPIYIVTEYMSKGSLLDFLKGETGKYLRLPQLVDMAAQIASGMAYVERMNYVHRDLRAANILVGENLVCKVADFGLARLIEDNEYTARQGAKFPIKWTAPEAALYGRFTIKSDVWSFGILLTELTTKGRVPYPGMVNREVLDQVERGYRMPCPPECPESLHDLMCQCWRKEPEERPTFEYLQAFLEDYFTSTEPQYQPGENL

Sequence of Proto-oncogene tyrosine-protein kinase Src (Mus musculus) (P05480 2-535 limits assumed): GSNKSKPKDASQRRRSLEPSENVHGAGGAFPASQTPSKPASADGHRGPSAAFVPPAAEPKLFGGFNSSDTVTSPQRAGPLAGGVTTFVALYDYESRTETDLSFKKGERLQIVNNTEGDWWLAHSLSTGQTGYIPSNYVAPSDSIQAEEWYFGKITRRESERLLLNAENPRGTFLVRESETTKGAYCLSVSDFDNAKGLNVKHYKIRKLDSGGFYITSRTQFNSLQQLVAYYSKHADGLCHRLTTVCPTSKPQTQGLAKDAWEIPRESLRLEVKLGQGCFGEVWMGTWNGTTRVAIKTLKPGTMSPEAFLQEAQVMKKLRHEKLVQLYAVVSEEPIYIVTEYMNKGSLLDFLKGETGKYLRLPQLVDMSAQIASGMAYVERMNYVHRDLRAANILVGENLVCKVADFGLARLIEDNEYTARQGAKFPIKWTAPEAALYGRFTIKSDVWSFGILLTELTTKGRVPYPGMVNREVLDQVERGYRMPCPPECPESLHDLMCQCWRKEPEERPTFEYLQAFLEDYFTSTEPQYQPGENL
Sequence of Tyrosine-protein kinase ABL1 (Homo sapiens) (P00519 whole entry): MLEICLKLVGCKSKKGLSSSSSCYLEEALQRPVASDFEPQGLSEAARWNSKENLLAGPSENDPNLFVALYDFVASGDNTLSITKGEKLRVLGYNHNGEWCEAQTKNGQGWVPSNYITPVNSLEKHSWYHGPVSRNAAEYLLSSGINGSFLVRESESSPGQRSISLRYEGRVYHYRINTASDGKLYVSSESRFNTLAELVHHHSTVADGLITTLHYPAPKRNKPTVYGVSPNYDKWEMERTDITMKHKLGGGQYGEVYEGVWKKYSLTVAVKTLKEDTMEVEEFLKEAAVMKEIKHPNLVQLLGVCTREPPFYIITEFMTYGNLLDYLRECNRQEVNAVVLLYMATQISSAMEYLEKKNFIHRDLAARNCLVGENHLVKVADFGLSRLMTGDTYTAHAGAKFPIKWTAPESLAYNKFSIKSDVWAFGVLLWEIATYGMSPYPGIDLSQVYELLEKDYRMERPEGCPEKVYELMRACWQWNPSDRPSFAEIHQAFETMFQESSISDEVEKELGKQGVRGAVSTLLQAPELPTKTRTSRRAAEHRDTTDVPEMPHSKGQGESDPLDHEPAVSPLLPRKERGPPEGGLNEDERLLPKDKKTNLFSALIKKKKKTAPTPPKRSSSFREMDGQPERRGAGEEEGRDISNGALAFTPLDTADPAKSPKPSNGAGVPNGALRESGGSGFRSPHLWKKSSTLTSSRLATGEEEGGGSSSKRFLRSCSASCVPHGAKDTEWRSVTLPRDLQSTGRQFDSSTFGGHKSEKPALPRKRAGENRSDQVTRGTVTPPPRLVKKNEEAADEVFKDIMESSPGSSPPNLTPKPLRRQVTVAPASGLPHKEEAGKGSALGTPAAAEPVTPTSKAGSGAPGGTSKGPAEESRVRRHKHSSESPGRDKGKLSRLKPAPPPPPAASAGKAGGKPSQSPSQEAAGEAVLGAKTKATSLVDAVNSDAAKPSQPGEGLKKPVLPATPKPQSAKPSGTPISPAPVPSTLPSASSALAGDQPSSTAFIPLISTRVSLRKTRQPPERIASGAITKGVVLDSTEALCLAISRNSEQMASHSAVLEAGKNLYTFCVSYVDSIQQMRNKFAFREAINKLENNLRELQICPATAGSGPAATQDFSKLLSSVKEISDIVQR

Row | Inhibition of c-SRC Y416 phosphorylation (qualitative) [1] | IC50 (cells [2]) | remaining at 1 h, 50 µM [3] | Papp at 5 h [4] | R% [5] | solubility thermodynamic at 24 h [6] | IC50 (cells [7]) | half-life at 500 µM [8] | half-life at 1000 µM [9] | half-life at 500 µM [10] | inhibition [11] | half-life at 500 µM [12] | inhibition [13] | Papp ([4]; pampa, 5 h) | Compound
1 | Active | 3.5 µM | 91.5% | 5.99 ×10⁻⁶ cm/s | 44.9% | 0.05 µg/mL (≈ 0.128 µM) | 6.7 µM | – | – | – | – | – | – | – | CCCCNc1nc(SCC)nc2c1cnn2CC(Cl)c1ccccc1 (stereo not given)
2 | Active | 1.2 µM | – | – | – | – | 2.4 µM | 63 min | 28 min | 125 min | inactive | 30 min | inactive | – | CCCCN(C(=O)OCCN1CCN(C)CC1)c1nc(SCC)nc2c1cnn2CC(Cl)c1ccccc1 (stereo not given)
3 | Active | 6.2 µM | 95.1% | 0.01 ×10⁻⁶ cm/s | 80.4% | 0.01 µg/mL (≈ 0.022 µM) | 5.8 µM | – | – | – | – | – | – | – | CSc1nc(Nc2cccc(Br)c2)c2cnn(CC(C)c3ccccc3)c2n1 (stereo not given)
4 | Active | 2.8 µM | 99.9% | – | 67.3% | – | 2.6 µM | > 2880 min | 193 min | > 2880 min | inactive | > 2880 min | inactive | 2.11 ×10⁻⁶ cm/s | CSc1nc(N(C(=O)OCCN2CCN(C)CC2)c2cccc(Br)c2)c2cnn(CC(C)c3ccccc3)c2n1 (stereo not given)
